Sampled rows, rich in hits. Any-hit rate of the full collection: about 2.2%.
rCAG binder = molecules binding r(CAG) RNA repeats. r(CAG) RNA repeat, TO-PRO-1 dye displacement fluorescence. inhibition, % at 3 µM. actives 1.3% (n = 370,000). AID 651821;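 active means inhibition above the plate cutoff, the mean of all test compounds on that plate plus 3 SD, cut at about 35% in these data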;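 further: higher means more dye released from RNA so lower well fluorescence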
ARFGAP1 inh = inhibits rat ARF GTPase activating protein 1. Q62848. Arfgap1-stimulated ARF1 GTP hydrolysis, GDP FP detection. inhibition, % at 16.5 µM. actives 0.26% (n = 360,000). AID 651572;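 active means inhibition above a per-plate limit, mean inhibition of low control wells plus 3 SD, cut at about 25% in these data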
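System: truncated rat Arfgap1 GAP domain / Benchmarks: high control wells lacking Arfgap1, low control full reaction with DMSO / Times: compound-enzyme preincubation 20 min, reaction 120 min, detection 60 min, 25 °C / Repeats: one replicate per compound / Also added: human ARF1(Δ1-17)-GTP substrate / Measured by: Tracer-displacement fluorescence polarization with EDTA stop, 620/688 nm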
ASAP1 GAP inh = ASAP1 ArfGAP inhibition. AID 624377. ASAP1-stimulated ARF1 GTP hydrolysis, GDP FP detection. actives 0.19% (n = 360,000). Q9ULH1. inhibition, % at 16.5 µM; in the data active means inhibition above about 25%
Target sequence (Q9ULH1 325-724 limits assumed): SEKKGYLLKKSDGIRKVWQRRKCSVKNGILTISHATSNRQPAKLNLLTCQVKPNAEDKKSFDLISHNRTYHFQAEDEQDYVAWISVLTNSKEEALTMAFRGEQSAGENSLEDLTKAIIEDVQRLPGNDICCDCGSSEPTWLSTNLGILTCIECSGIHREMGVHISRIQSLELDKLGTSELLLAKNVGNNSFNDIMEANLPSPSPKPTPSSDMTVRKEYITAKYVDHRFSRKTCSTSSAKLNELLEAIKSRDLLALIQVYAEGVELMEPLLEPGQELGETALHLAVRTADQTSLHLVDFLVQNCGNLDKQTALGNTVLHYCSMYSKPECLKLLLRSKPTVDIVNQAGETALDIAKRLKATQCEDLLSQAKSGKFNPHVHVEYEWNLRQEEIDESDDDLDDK
NadD block = inhibitors of Staphylococcus aureus NadD; purified NadD enzyme, colorimetric absorbance read-out; inhibition, % at 20 µM; actives 0.78% (n = 360,000); in the data active means inhibition above about 26%
NadD conf = NadD (S. aureus) inhibition, single concentration confirmation | shares compounds with NadD block | purified S. aureus NadD, colorimetric enzyme assay | inhibition, % at 20 µM | actives 13% (n = 2,000) | AID 624309; in the data active means inhibition mostly above about 42%, no sharp cut-off; inactive means mostly below about 42%
Each line names hits and unclear results; the compound was inactive in the other large screens (follow-up assays come after a bar, where shown).

CC(C)(C)c1ccc(OCC(=O)Nc2ccc3c4c(cccc24)C(=O)NC3=O)cc1	NadD block 34 | NadD conf inactive
COC(=O)[C@]12C[C@H](CC(=O)NCc3ccc(C)o3)C(=O)N(Cc3cccc4ccccc34)C1=C[C@H](C(C)C)O[C@@H]2C1CC1	none (no result: ARFGAP1 inh, ASAP1 GAP inh, NadD block)
CCCOc1ccc(C(=O)Nc2ccc(S(=O)(=O)N3CCN(C)CC3)cc2)cc1	none
CSc1cccc(NC(=O)CNC(=O)c2ccc3c(c2)OCO3)c1	none
NC(Cc1ccc(C(F)(F)F)cc1)c1csc(NC(=O)Nc2ccccc2Oc2ccccc2)n1 (centres undefined)	NadD block 34 | NadD conf inactive
COC(=O)C1CN(Cc2cn(Cc3ccc(OC)cc3)nn2)CCS(=O)(=O)N1Cc1ccc(F)cc1 (centres undefined)	none (no result: ARFGAP1 inh, ASAP1 GAP inh, NadD block)
CC(C)C[C@@H](CNCC(=O)[C@H](CC(=O)O)NC(=O)c1[nH]cnc1C(=O)N[C@H](CN)CC(C)C)NC(=O)c1nc[nH]c1C(=O)N[C@@H](Cc1ccccc1)C(=O)O	NadD block 35 | NadD conf 52
Cc1c(N=C2N=C(NC(=O)c3cccs3)c3ccccc32)c(=O)n(-c2ccccc2)n1C	NadD block 31 | NadD conf inactive
O=C1NC[C@H](Cc2ccc(O)cc2)N(C[C@@H]2CCCN2C[C@H](Cc2ccc(O)cc2)N2C[C@H](Cc3ccccc3)N(CC3CCCCCC3)C(=O)C2=O)C1=O	NadD block 45 | NadD conf inactive
Cc1ccc(-n2c(SCC(=O)Nc3ccc(OCc4ccccc4)cc3)nnc2-c2ccco2)cc1	none (no result: ARFGAP1 inh, ASAP1 GAP inh, NadD block)
Cc1ccc(Cn2cc(/C=N/Nc3ccc([N+](=O)[O-])cn3)c3ccccc32)cc1	none
COc1ccc(N(CC(=O)N/N=C/c2ccc(-c3ccc([N+](=O)[O-])cc3)o2)S(=O)(=O)c2ccc(C)cc2)cc1	NadD block 42.2 | NadD conf inactive
CCOc1ccc(C(=O)/C=C/Nc2ccc(S(=O)(=O)N=C(N)N)cc2)cc1	none
COc1ccc(C=Nc2ccc3[nH]ncc3c2)c(O)c1	none
CCCN(CCC)S(=O)(=O)c1ccc(C(=O)Nc2nnc(-c3cc(OC)cc(OC)c3)o2)cc1	NadD block 58.2 (no result: rCAG binder, ARFGAP1 inh, ASAP1 GAP inh) | NadD conf inactive
O=C(N[C@H](C(=O)N1CCC[C@H]1C(=O)NC1CCCC1)C1CCCCC1)c1cccs1	none (no result: NadD block)
CCN(Cc1ccccc1)S(=O)(=O)c1ccc(C(=O)Nc2nnc(-c3ccccc3OC)o2)cc1	NadD block 54.4 | NadD conf 25.5
O=C(Nc1ccc(-c2nc3ccccc3o2)c(O)c1)c1cc(-n2cnnc2)ccc1Cl	NadD block 30 | NadD conf inactive
COc1ccc(/C=N/Nc2nc(-c3cccc(S(=O)(=O)N4CCCC4)c3)cs2)c(OC)c1	NadD block 37 | NadD conf inactive
O=[N+]([O-])c1cccc(SSc2cccc([N+](=O)[O-])c2)c1	NadD block 44 | NadD conf 58
Cc1cc(C)n2nc(-c3ccsc3-n3c(C)ccc3C)cc2n1	NadD block 39 | NadD conf inactive
Nc1ccc2cccc(O)c2c1	NadD block 41 | NadD conf inactive
c1ccc(Cn2c(SC3CCCCC3)nnc2-c2cccnc2)cc1	none (no result: ARFGAP1 inh, ASAP1 GAP inh, NadD block)
Cc1ccc2c(c1)-n1c(nc3ccc(C)cc3c1=O)C(Cc1ccc(O)cc1)NC2=O (centres undefined)	none (no result: NadD block)
CN(c1c2c(nc3ncnn13)CCCC2)C1CCCCC1	none (no result: ARFGAP1 inh, ASAP1 GAP inh, NadD block)
Nc1ccc2nc(CCCCCCc3nc4ccc(N)cc4[nH]3)[nH]c2c1	NadD block 50 | NadD conf inactive
CNC(=O)NC(=O)C(C)OC(=O)c1c2c(nc3ccccc13)/C(=C/c1cccs1)CC2 (centres undefined)	NadD block 33 | NadD conf inactive
Cc1cccc(NC(=O)c2nc[nH]c2C(=O)NCCCCNC(=O)c2[nH]cnc2C(=O)Nc2cccc(C)c2)c1	NadD block 37 | NadD conf inactive
O=C(c1ccncc1)N1CCCC(N2CCN(c3cccc(C(F)(F)F)c3)CC2)C1 (centres undefined)	none
Nc1ncnc2c1ncn2[C@@H]1O[C@H](C(=O)N[C@H]2c3ccccc3C[C@H]2OC=O)[C@@H](O)[C@H]1O	none
COc1cc2nc(SCc3ccc(C(F)(F)F)cc3)n(Cc3cccs3)c(=N)c2cc1OC	none
C[C@H]1CN(C(=O)OC(C)(C)C)CCN1c1ccc(N2CC[C@@H](O)C2)c(C#N)c1	none (no result: NadD block)
O=C(N/N=C/c1ccc(-c2cccc([N+](=O)[O-])c2)o1)c1cccs1	none

Bioassay records deposited in PubChem by several laboratories.
